Results on 16 compounds are retold here after PubChem BioAssay.

Activity calls are given as the source filed them.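 How the source made its calls, unless noted: active means viability at or under a set limit in both replicates, limit being median viability minus 3 SD (cut at about 48% in these data, passing the limit was not always enough); inconclusive means at or under the limit in just one replicate; inactive means at or above the limit in both replicates.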

As a reminder, the viability is a read-out of living cells in per cent, often relative to untreated cells. By inhibition is commonly meant the drop in the measured response relative to a control, in per cent.

Assay [1] is described as follows: Her2 expression decrease, cell viability multiplex – SKBR3 breast tumor cells, AlphaScreen, ATP viability, primary screen (AID 461;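 active means Her2 level under about 52% in both replicate screens, with viability over 70% of control, limit read from the data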;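 on Her2 level: lower value means less Her2 protein in the cells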;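 on viability: percent of carrier control wells set as 100% viability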). To be noted: SKBR3 Her2 protein level, 18-24 h, measured here: SKBR3 viability, ATP luminescence, at 10 µM.
For assay [2], the target named is Receptor tyrosine-protein kinase erbB-2 (Homo sapiens) (UniProt P04626). The assay is described as above. To be noted: 18-24 h, at 10 µM, stronger effect = lower value.
Chain of Receptor tyrosine-protein kinase erbB-2 (Homo sapiens) (P04626 whole entry, looked up): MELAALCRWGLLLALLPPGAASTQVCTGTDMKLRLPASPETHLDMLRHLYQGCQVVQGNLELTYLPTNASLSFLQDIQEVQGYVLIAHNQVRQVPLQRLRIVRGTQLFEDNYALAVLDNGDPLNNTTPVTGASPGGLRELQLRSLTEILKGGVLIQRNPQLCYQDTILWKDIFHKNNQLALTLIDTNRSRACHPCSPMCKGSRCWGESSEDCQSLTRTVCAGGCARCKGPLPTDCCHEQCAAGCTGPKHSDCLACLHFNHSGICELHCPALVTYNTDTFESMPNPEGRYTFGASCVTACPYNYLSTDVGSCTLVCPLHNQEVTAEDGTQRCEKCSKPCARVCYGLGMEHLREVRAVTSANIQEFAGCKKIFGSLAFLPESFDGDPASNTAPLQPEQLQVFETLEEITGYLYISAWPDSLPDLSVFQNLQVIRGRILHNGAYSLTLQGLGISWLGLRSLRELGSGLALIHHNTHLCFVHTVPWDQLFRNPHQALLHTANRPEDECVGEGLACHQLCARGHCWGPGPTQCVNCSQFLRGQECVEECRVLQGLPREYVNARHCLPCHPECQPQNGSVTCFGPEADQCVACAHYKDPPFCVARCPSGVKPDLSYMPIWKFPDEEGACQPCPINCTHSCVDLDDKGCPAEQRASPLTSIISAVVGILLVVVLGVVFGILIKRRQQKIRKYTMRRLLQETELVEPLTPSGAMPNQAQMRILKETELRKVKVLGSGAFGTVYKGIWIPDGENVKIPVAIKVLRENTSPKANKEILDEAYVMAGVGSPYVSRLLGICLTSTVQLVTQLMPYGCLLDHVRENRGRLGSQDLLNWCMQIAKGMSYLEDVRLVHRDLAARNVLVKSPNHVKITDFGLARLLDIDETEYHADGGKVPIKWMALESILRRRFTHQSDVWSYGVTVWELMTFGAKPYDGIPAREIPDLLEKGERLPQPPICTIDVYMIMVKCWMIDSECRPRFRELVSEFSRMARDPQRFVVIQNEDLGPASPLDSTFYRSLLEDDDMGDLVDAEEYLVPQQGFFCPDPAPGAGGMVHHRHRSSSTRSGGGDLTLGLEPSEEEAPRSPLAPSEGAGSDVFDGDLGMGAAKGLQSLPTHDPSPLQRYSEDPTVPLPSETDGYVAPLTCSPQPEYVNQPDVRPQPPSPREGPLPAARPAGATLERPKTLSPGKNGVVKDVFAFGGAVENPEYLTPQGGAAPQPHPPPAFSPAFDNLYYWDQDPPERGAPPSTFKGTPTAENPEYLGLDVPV
Assay [3] in a line: reduced viability of SK-BR-3 breast cancer cells – cell-based, 24 h, human, pilot screen (AID 572;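 active means viability at or below 10% of carrier control in both of two separate runs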;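 further: compound exposure lasted between 18 and 24 h rather than exactly 24 h; 100% = carrier-treated control wells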). To be noted: SK-BR-3 viability, CellTiter-Glo luminescence, at 10 µM, stronger effect = lower value. For orientation: Cellular ATP, detected with luciferase, serves as a proxy for viable cell number.
Assay [4] can be described thus: HUVEC growth inhibition – cell-based, human, primary screen (AID 575;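 active means viability at or below 30% in both replicate assays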;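 further: 100% = median of untreated cell wells with 0.1% DMSO on each plate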). The conditions noted are these: HUVEC proliferation, CellTiter-Glo luminescence, 72 h; at 10 µM; stronger effect = lower value. The procedure, abridged:
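System – primary HUVEC, no more than 12 passages · Medium – Low-serum (2% FBS) EBM, supplemented · Times – 72 h exposure, 37 °C, 5% CO2, 30 min RT equilibration · Measured by – luminescent ATP assay · Read-out – % viability relative to median vehicle-well signal on each plate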

The nature of assay [5]: H69AR cell proliferation blockers – human, duplicate replicates, primary screen (AID 580).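 Further: 100% = mean luminescence of untreated wells and 0% = no signal.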 To be noted: H69AR lung tumor cells viability, ATP luminescence, 72 h; at 10 µM; stronger effect = lower value.
Assay [6] can be described thus: MRP1 drug-resistance reversers in H69AR cells – cell-based, doxorubicin co-treatment, pilot screen (AID 601;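 active means viability loss from added drug above about 55%, and viability with drug at most 40%, in both replicates, limit read from the data, passing the limit was not always enough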). The conditions noted are these: CellTiter-Glo, 72 h, at 10 µM; for differential viability (reversal): stronger effect = higher value.
Assay [7] can be described thus: yeast transport mutant growth inhibition pilot in 384-well plates, post-Golgi transport modulator project (AID 636; in the data active means inhibition above about 31%). The conditions noted are these: absorbance 615 nm, about 18 h, stronger effect = higher value.
Assay [8] can be described thus: growth suppression of yeast trafficking mutant, preliminary HTS, modulators of trafficking downstream of Golgi apparatus project, 1536-format plate, OD 615 nm (AID 637; in the data active means inhibition above about 30%). To be noted: yeast transport mutant growth, absorbance 615 nm, 18 h; stronger effect = higher value.
The mark [9] stands for this setting: H69AR cells + 2 uM doxorubicin, measured here: viability with 2 uM doxorubicin, stronger effect = lower value.
[10] abbreviates: H69AR cells, compound alone cytotoxicity.

On to `COc1ccc(OC)c(C(=O)c2nc3c(n2O)CCCCC3)c1`, for which the viability in assay [1] was 78.5%; in assay [3] it was 78.5% (inactive); in assay [4], 99.9% (inactive); in assay [5], 93.2% (inactive); in assay [6] (setting [9]), 97.6%; in assay [6] (setting [10]) it was 93.2%. Moreover, in assay [2], the Her2 level is 122% (inactive). Also, in assay [6] (H69AR cells + 2 uM doxorubicin), the differential viability (reversal) was -4.37% (inactive). In addition, the inhibition in assay [7] was -5.13% (inactive); in assay [8], 0.98% (inactive).
For `O=C1CC(c2cccs2)CC2=C1C(c1ccccc1)n1ncnc1N2` (stereo not given), the viability in assay [1] was 105%; in assay [3], 105% (inactive); in assay [4], 100% (inactive); in assay [5], 93.8% (inactive); in assay [6] (setting [9]) it was 99.2%; in assay [6] (setting [10]) it was 93.8%. Besides, the Her2 level in assay [2] is 104% (inactive). For the same compound, the differential viability (reversal) in assay [6] (H69AR cells + 2 uM doxorubicin) is -5.41% (inactive). Also, the inhibition was -4.53% (inactive) in assay [7] and -2.3% (inactive) in assay [8].
Regarding `COc1cc(-c2nc(S(=O)(=O)c3ccccc3)c(N3CCOCC3)o2)cc(OC)c1OC`, the viability in assay [1] was 82.5%; in assay [3], 82.5% (inactive); in assay [4] it was 97.7% (inactive); in assay [5], 87.1% (inactive); in assay [6] (setting [9]) it was 72.2%; in assay [6] (setting [10]), 87.1%. Further, in assay [2], the Her2 level is 86.5% (inactive). The differential viability (reversal) in assay [6] (H69AR cells + 2 uM doxorubicin) was 14.8% (inactive). The inhibition was -3.16% (inactive) in assay [7] and 12% (inactive) in assay [8].
Consider `Cc1c(C(=O)O)sc2nc3n(c(=O)c12)CCC(C)CC3` (stereo not given), for which the viability in assay [1] is 93%; in assay [3] it was 93% (inactive); in assay [4] it was 82.2% (inactive); in assay [5] it was 88.2% (inactive); in assay [6] (setting [9]), 83%; in assay [6] (setting [10]), 88.2%. In addition, the Her2 level in assay [2] was 87% (inactive). Besides, in assay [6] (H69AR cells + 2 uM doxorubicin), the differential viability (reversal) was 5.25% (inactive). The figures for the inhibition in assay [7] and in assay [8] were -0.53% (inactive) and 8.69% (inactive), respectively.
For the compound `C/C(NC1CCCC1)=C(/C#N)C(N)=O`, the viability was 108% in assay [1]; 108% (inactive) in assay [3]; 116% (inactive) in assay [4]; 111% (inactive) in assay [5]; 101% in assay [6] (setting [9]); 111% in assay [6] (setting [10]). The Her2 level in assay [2] was 99% (inactive). Moreover, the differential viability (reversal) in assay [6] (H69AR cells + 2 uM doxorubicin) was 10.3% (inactive). The inhibition was -4.21% (inactive) in assay [7] and 3.11% (inactive) in assay [8].
For `COc1ccc(-c2nnc(SCC(=O)NC(=O)NCc3ccco3)o2)cc1`, the viability in assay [1] was 102%; in assay [3] it was 102% (inactive); in assay [4], 85.9% (inactive); in assay [5], 86.8% (inactive); in assay [6] (setting [9]), 88.1%; in assay [6] (setting [10]), 86.8%. In assay [2], the Her2 level is 85.5% (inactive). Besides, the differential viability (reversal) in assay [6] (H69AR cells + 2 uM doxorubicin) was -1.33% (inactive). The results for the inhibition in assay [7] and in assay [8] were -0.65% (inactive) and -2.46% (inactive), respectively.
As for `Cn1c(SCCN2CCCCC2)nnc1-c1ccccc1Br`, the viability in assay [1] was 94.5%; in assay [3] it was 94.5% (inactive); in assay [4], 105% (inactive); in assay [5] it was 105% (inactive); in assay [6] (setting [9]) it was 95.3%; in assay [6] (setting [10]) it was 105%. Also, the Her2 level in assay [2] was 95.5% (inactive). The differential viability (reversal) in assay [6] (H69AR cells + 2 uM doxorubicin) is 9.74% (inactive). For the same compound, the inhibition in assay [7] was -4.4% (inactive); in assay [8], 5.48% (inactive).
`Cc1cccc(C)c1NC(=O)N1CCN(C2CCCCC2)CC1`: the viability was 111% in assay [1]; 111% (inactive) in assay [3]; 109% (inactive) in assay [4]; 104% (inactive) in assay [5]; 91.6% in assay [6] (setting [9]); 104% in assay [6] (setting [10]). Further, the Her2 level in assay [2] was 92.5% (inactive). Also, the differential viability (reversal) in assay [6] (H69AR cells + 2 uM doxorubicin) was 12.6% (inactive). For the same compound, the inhibition is -8.03% (inactive) in assay [7] and -2.55% (inactive) in assay [8].
`CSc1nnc(-c2nnc(SC)n2-c2ccccc2)n1-c1ccccc1`: the viability was 87% in assay [1]; 87% (inactive) in assay [3]; 89.8% (inactive) in assay [4]; 98.3% (inactive) in assay [5]; 88.6% in assay [6] (setting [9]); 98.3% in assay [6] (setting [10]). Besides, the Her2 level in assay [2] is 83.5% (inactive). Besides, the differential viability (reversal) in assay [6] (H69AR cells + 2 uM doxorubicin) was 9.77% (inactive). Besides, the inhibition in assay [7] was -5.73% (inactive); in assay [8], 6.77% (inactive).
On to `CCC(C)Nc1nc2c(c(=O)n(C)c(=O)n2C)n1Cc1ccc(F)cc1` (stereo not given), for which the viability in assay [1] was 90.5%; in assay [3], 90.5% (inactive); in assay [4], 88.6% (inactive); in assay [5], 83.3% (inactive); in assay [6] (setting [9]), 97.6%; in assay [6] (setting [10]) it was 83.3%. The Her2 level in assay [2] is 86.5% (inactive). In addition, the differential viability (reversal) in assay [6] (H69AR cells + 2 uM doxorubicin) is -14.3% (inactive). The inhibition was -5.27% (inactive) in assay [7] and 5.08% (inactive) in assay [8].
Consider `Cc1ccc(N2CC(C(=O)Nc3nnc(C)s3)CC2=O)cc1` (stereo not given), for which the viability in assay [1] was 110%; in assay [3], 110% (inactive); in assay [4], 86.2% (inactive); in assay [5], 106% (inactive); in assay [6] (setting [9]) it was 89.9%; in assay [6] (setting [10]), 106%. For the same compound, the Her2 level in assay [2] is 90% (inactive). The differential viability (reversal) in assay [6] (H69AR cells + 2 uM doxorubicin) is 16.4% (inactive). Besides, the inhibition in assay [7] was -4.67% (inactive); in assay [8], 0.65% (inactive).
Take `COc1cccc(Cn2c(OCC3CCCO3)nc3c2c(=O)n(C)c(=O)n3C)c1` (stereo not given): the viability is 86.5% in assay [1]; 86.5% (inactive) in assay [3]; 104% (inactive) in assay [4]; 101% (inactive) in assay [5]; 101% in assay [6] (setting [9]); 101% in assay [6] (setting [10]). For the same compound, the Her2 level in assay [2] was 86% (inactive). The differential viability (reversal) in assay [6] (H69AR cells + 2 uM doxorubicin) was -0.075% (inactive). Further, the inhibition in assay [7] was -2.11% (inactive); in assay [8], 3.77% (inactive).
As for `O=C(CCN1C(=O)COc2ccccc21)NCCN1CCN(c2cccc(Cl)c2)CC1`, the viability is 94.5% in assay [1]; 94.5% (inactive) in assay [3]; 90.9% (inactive) in assay [4]; 83.8% (inactive) in assay [5]; 95.1% in assay [6] (setting [9]); 83.8% in assay [6] (setting [10]). Also, the Her2 level in assay [2] was 84% (inactive). Also, the differential viability (reversal) in assay [6] (H69AR cells + 2 uM doxorubicin) is -11.3% (inactive). Moreover, the figures for the inhibition in assay [7] and in assay [8] were -1.04% (inactive) and -3.33% (inactive), respectively.
With `Cc1ccc(CCC(=O)Nc2ccc(S(N)(=O)=O)cc2)o1`, the viability in assay [1] is 87.5%; in assay [3] it was 87.5% (inactive); in assay [4] it was 98.4% (inactive); in assay [5] it was 109% (inactive); in assay [6] (setting [9]), 101%; in assay [6] (setting [10]), 109%. Also, in assay [2], the Her2 level was 116% (inactive). Further, in assay [6] (H69AR cells + 2 uM doxorubicin), the differential viability (reversal) was 7.87% (inactive). For the same compound, the inhibition was 1.33% (inactive) in assay [7] and 6.23% (inactive) in assay [8].
As to `CCn1c(C(=O)N2CCC(C(=O)NCc3ccc4c(c3)OCO4)CC2)cc2sccc21`, the viability in assay [1] was 89%; in assay [3] it was 89% (inactive); in assay [4], 96.7% (inactive); in assay [5], 89.6% (inactive); in assay [6] (setting [9]), 85.3%; in assay [6] (setting [10]) it was 89.6%. Moreover, the Her2 level in assay [2] is 77.5% (inactive). The differential viability (reversal) in assay [6] (H69AR cells + 2 uM doxorubicin) is 4.37% (inactive). Moreover, the inhibition in assay [7] is -2.93% (inactive); in assay [8], 1.64% (inactive).
Take `CC(C)N(C(=O)CSc1nnc(-c2cc3ccccc3cc2O)n1Cc1ccco1)C(C)C`: the viability in assay [1] was 90.5%; in assay [3], 90.5% (inactive); in assay [4], 66.4% (inactive); in assay [5], 83.4% (inactive); in assay [6] (setting [9]) it was 81.9%; in assay [6] (setting [10]), 83.4%. Besides, the Her2 level in assay [2] is 76% (inactive). Moreover, in assay [6] (H69AR cells + 2 uM doxorubicin), the differential viability (reversal) is 1.54% (inactive). For the same compound, the inhibition is -5.81% (inactive) in assay [7] and -0.66% (inactive) in assay [8].
